tested on: not listed separately; experiment: Concentration required for inhibition of lipid synthesis in primary cultures of rat hepatocytes; assay type: functional, cell-based; conditions: Hepatocyte
Procedure, shortened: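 Primary hepatocytes from male Sprague-Dawley rats (Seglen isolation), plated at 1.5×10^5 cells/cm² on collagen in serum-containing DMEM, switched to serum-free medium after 4 h, grown overnight to monolayers. Cells incubated 4 h with 0.25 μCi [1-14C]acetate/well (1 Ci/mol final) plus 0, 1, 3, 10, 30, 100 or 300 μM compound. Lipids extracted into scintillant and counted; IC50 taken from lipid synthesis rates.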

Row | SMILES | IC50 [µM]
1 | CC(C)(CCCCCC(=O)CCCCCC(C)(C)C(=O)O)C(=O)O | 3

tested on: Rattus norvegicus; experiment: Amount of non-HDL-cholesterol in obese Zucker rats at pre-treatment at a dose of 30 mg/kg/day; assay type: functional; conditions: not given
Procedure, shortened: (§1)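 Female obese Zucker fatty rats [Crl:(Zuc)-faBR], 10–12 weeks old (400–500 g), on chow. Compound in 20% EtOH/80% PEG-200 (v/v) given by daily oral gavage. After a 6-h fast, serum was taken before dosing and at 7 days (orbital plexus), and at 14 days (cardiac puncture). Lipoprotein cholesterol came from Superose 6HR gel-filtration profiles × serum total cholesterol. Mean ± SEM.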

Row | SMILES | Activity [mg/dL]
2 | CC(C)(CCCCCC(=O)CCCCCC(C)(C)C(=O)O)C(=O)O | 27

tested on: Rattus norvegicus; experiment: Percent decrease in nonesterified fatty acids in obese Zucker rats after 1 week of treatment at a dose of 100 mg/kg/day; assay type: functional; design: scale not given: the % may be the effect or the level left; conditions: not given
Procedure, shortened: (§2)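 Female Zucker fatty rats [Crl:(Zuc)-faBR], 10–12 weeks, 400–500 g, acclimated 7 days on chow. Compound or vehicle (20% EtOH/80% PEG-200) given by daily oral gavage for 2 weeks, 0–100 mg/kg/day. After a 6 h fast, blood was taken before dosing, at 1 wk and at 2 wk. Serum lipids, NEFA and insulin (ELISA) were measured; glucose by glucometer. HDL/non-HDL-C came from Superose 6 gel-filtration profiles. Values are % change from pretreatment, mean ± SEM.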

Row | SMILES | Activity [%]
3 | CC(C)(CCCCCC(=O)CCCCCC(C)(C)C(=O)O)C(=O)O | -30

tested on: Rattus norvegicus; experiment: Amount of insulin in obese Zucker rats after 2 weeks of treatment at a dose of 100 mg/kg/day; assay type: functional; conditions: not given
Procedure, shortened: (§3)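 Female obese Zucker rats [Crl:(Zuc)-faBR], 400–500 g, given daily oral gavage in 20% EtOH/80% PEG-200 for up to 14 days. After a 6-h fast, serum was collected pretreatment and at day 7 (orbital bleed) and day 14 (cardiac puncture) and stored at -80 °C. Insulin was measured by ELISA. Values are mean ± SEM.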

Row | SMILES | Activity [ng/mL]
4 | CC(C)(CCCCCC(=O)CCCCCC(C)(C)C(=O)O)C(=O)O | 6

tested on: Rattus norvegicus; experiment: Amount of non-HDL-cholesterol in obese Zucker rats at pre-treatment at a dose of 0 mg/kg/day; assay type: functional; conditions: not given; procedure, shortened: as §1

Row | SMILES | Activity [mg/dL]
5 | CC(C)(CCCCCC(=O)CCCCCC(C)(C)C(=O)O)C(=O)O | 20

tested on: Rattus norvegicus; experiment: Amount of insulin in obese Zucker rats at pre-treatment at a dose of 0 mg/kg/day; assay type: functional; conditions: not given; procedure, shortened: as §3

Row | SMILES | Activity [ng/mL]
6 | CC(C)(CCCCCC(=O)CCCCCC(C)(C)C(=O)O)C(=O)O | 9.1

tested on: Rattus norvegicus; experiment: Amount of insulin in obese Zucker rats at pre-treatment at a dose of 100 mg/kg/day; assay type: functional; conditions: not given; procedure, shortened: as §3

Row | SMILES | Activity [ng/mL]
7 | CC(C)(CCCCCC(=O)CCCCCC(C)(C)C(=O)O)C(=O)O | 11.9

tested on: Rattus norvegicus; experiment: Amount of triglycerides in obese Zucker rats at pre-treatment at a dose of 0 mg/kg/day; assay type: functional; conditions: not given
Procedure, shortened: (§4)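 Female Zucker fatty rats [Crl:(Zuc)-faBR], 10–12 weeks old (400–500 g), dosed once daily by oral gavage in 20% EtOH/80% PEG-200 for up to 14 days. After a 6-h fast, serum was taken pre-dose, at day 7 (orbital venous plexus, O2/CO2 anaesthesia) and at day 14 (cardiac puncture), stored at −80 °C, and assayed on a Hitachi 912 automatic analyzer. Mean ± SEM.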

Row | SMILES | Activity [mg/dL]
8 | CC(C)(CCCCCC(=O)CCCCCC(C)(C)C(=O)O)C(=O)O | 950

tested on: Rattus norvegicus; experiment: Amount of triglycerides in obese Zucker rats after 1 week of treatment at a dose of 0 mg/kg/day; assay type: functional; conditions: not given; procedure, shortened: as §4

Row | SMILES | Activity [mg/dL]
9 | CC(C)(CCCCCC(=O)CCCCCC(C)(C)C(=O)O)C(=O)O | 1119

tested on: Rattus norvegicus; experiment: Amount of triglycerides in obese Zucker rats after 1 week of treatment at a dose of 10 mg/kg/day; assay type: functional; conditions: not given; procedure, shortened: as §4

Row | SMILES | Activity [mg/dL]
10 | CC(C)(CCCCCC(=O)CCCCCC(C)(C)C(=O)O)C(=O)O | 553

tested on: Rattus norvegicus; experiment: Amount of triglycerides in obese Zucker rats after 1 week of treatment at a dose of 30 mg/kg/day; assay type: functional; conditions: not given; procedure, shortened: as §4

Row | SMILES | Activity [mg/dL]
11 | CC(C)(CCCCCC(=O)CCCCCC(C)(C)C(=O)O)C(=O)O | 213

tested on: Rattus norvegicus; experiment: Amount of HDL-cholesterol in obese Zucker rats after 1 week of treatment at a dose of 100 mg/kg/day; assay type: functional; conditions: not given
Procedure, shortened: (§5)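 Female Zucker fatty rats [Crl:(Zuc)-faBR], 10–12 weeks old (400–500 g), dosed once daily by oral gavage in 20% EtOH/80% PEG-200 (dose volume 0.25% of body weight). Rats were fasted 6 h and bled before dosing and at day 7 (orbital plexus), and at day 14 (cardiac puncture). Serum cholesterol fractions came from Superose 6 gel-filtration lipoprotein profiles (% peak area × serum total cholesterol). Values are mean ± SEM.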

Row | SMILES | Activity [mg/dL]
12 | CC(C)(CCCCCC(=O)CCCCCC(C)(C)C(=O)O)C(=O)O | 100

tested on: Rattus norvegicus; experiment: Amount of HDL-cholesterol in obese Zucker rats after 2 weeks of treatment at a dose of 30 mg/kg/day; assay type: functional; conditions: not given; procedure, shortened: as §5

Row | SMILES | Activity [mg/dL]
13 | CC(C)(CCCCCC(=O)CCCCCC(C)(C)C(=O)O)C(=O)O | 208

tested on: Rattus norvegicus; experiment: Amount of HDL-cholesterol in obese Zucker rats after 2 weeks of treatment at a dose of 3 mg/kg/day; assay type: functional; conditions: not given; procedure, shortened: as §5

Row | SMILES | Activity [mg/dL]
14 | CC(C)(CCCCCC(=O)CCCCCC(C)(C)C(=O)O)C(=O)O | 77

tested on: Rattus norvegicus; experiment: Amount of nonesterified fatty acids in obese Zucker rats at pre-treatment at a dose of 0 mg/kg/day; assay type: functional; conditions: not given; procedure, shortened: as §4

Row | SMILES | Activity [mg/dL]
15 | CC(C)(CCCCCC(=O)CCCCCC(C)(C)C(=O)O)C(=O)O | 1.3

tested on: Rattus norvegicus; experiment: Amount of non-HDL-cholesterol in obese Zucker rats after 1 week of treatment at a dose of 10 mg/kg/day; assay type: functional; conditions: not given; procedure, shortened: as §5

Row | SMILES | Activity [mg/dL]
16 | CC(C)(CCCCCC(=O)CCCCCC(C)(C)C(=O)O)C(=O)O | 22

tested on: Rattus norvegicus; experiment: Amount of non-HDL-cholesterol in obese Zucker rats after 2 weeks of treatment at a dose of 0 mg/kg/day; assay type: functional; conditions: not given; procedure, shortened: as §5

Row | SMILES | Activity [mg/dL]
17 | CC(C)(CCCCCC(=O)CCCCCC(C)(C)C(=O)O)C(=O)O | 28

tested on: Rattus norvegicus; experiment: Amount of non-HDL-cholesterol in obese Zucker rats after 2 weeks of treatment at a dose of 30 mg/kg/day; assay type: functional; conditions: not given; procedure, shortened: as §1

Row | SMILES | Activity [mg/dL]
18 | CC(C)(CCCCCC(=O)CCCCCC(C)(C)C(=O)O)C(=O)O | 30

tested on: Rattus norvegicus; experiment: Percent increase in HDL-cholesterol in obese Zucker rats after 1 week of treatment at a dose of 100 mg/kg/day; assay type: functional; conditions: not given; procedure, shortened: as §2

Row | SMILES | Activity [%]
19 | CC(C)(CCCCCC(=O)CCCCCC(C)(C)C(=O)O)C(=O)O | 51

tested on: Rattus norvegicus; experiment: Percent increase in HDL-cholesterol in obese Zucker rats after 1 week of treatment at a dose of 30 mg/kg/day; assay type: functional; conditions: not given; procedure, shortened: as §2

Row | SMILES | Activity [%]
20 | CC(C)(CCCCCC(=O)CCCCCC(C)(C)C(=O)O)C(=O)O | 156

tested on: Rattus norvegicus; experiment: Amount of nonesterified fatty acids in obese Zucker rats after 1 week of treatment at a dose of 100 mg/kg/day; assay type: functional; conditions: not given; procedure, shortened: as §4

Row | SMILES | Activity [mg/dL]
21 | CC(C)(CCCCCC(=O)CCCCCC(C)(C)C(=O)O)C(=O)O | 0.98

tested on: Rattus norvegicus; experiment: Amount of nonesterified fatty acids in obese Zucker rats after 2 weeks of treatment at a dose of 10 mg/kg/day; assay type: functional; conditions: not given; procedure, shortened: as §4

Row | SMILES | Activity [mg/dL]
22 | CC(C)(CCCCCC(=O)CCCCCC(C)(C)C(=O)O)C(=O)O | 0.95

tested on: Rattus norvegicus; experiment: Amount of HDL-cholesterol in obese Zucker rats at pre-treatment at a dose of 30 mg/kg/day; assay type: functional; conditions: not given; procedure, shortened: as §5

Row | SMILES | Activity [mg/dL]
23 | CC(C)(CCCCCC(=O)CCCCCC(C)(C)C(=O)O)C(=O)O | 62

tested on: Rattus norvegicus; experiment: Amount of glucose in obese Zucker rats after 1 week of treatment at a dose of 3 mg/kg/day; assay type: functional; conditions: not given
Procedure, shortened: (§6)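 Female Zucker fatty rats [Crl:(Zuc)-faBR], 10–12 weeks old (400–500 g), gavaged daily with vehicle (20% EtOH/80% PEG-200, 0.25% of body weight) or compound. After a 6-h fast, blood glucose was read by glucometer from tail-prick blood of unanesthetized rats before dosing and after 1 and 2 weeks. Values are mean ± SEM.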

Row | SMILES | Activity [mg/dL]
24 | CC(C)(CCCCCC(=O)CCCCCC(C)(C)C(=O)O)C(=O)O | 117

tested on: Rattus norvegicus; experiment: Amount of insulin in obese Zucker rats after 1 week of treatment at a dose of 3 mg/kg/day; assay type: functional; conditions: not given; procedure, shortened: as §3

Row | SMILES | Activity [ng/mL]
25 | CC(C)(CCCCCC(=O)CCCCCC(C)(C)C(=O)O)C(=O)O | 10

tested on: Rattus norvegicus; experiment: Amount of triglycerides in obese Zucker rats at pre-treatment at a dose of 10 mg/kg/day; assay type: functional; conditions: not given; procedure, shortened: as §4

Row | SMILES | Activity [mg/dL]
26 | CC(C)(CCCCCC(=O)CCCCCC(C)(C)C(=O)O)C(=O)O | 863

tested on: Rattus norvegicus; experiment: Amount of triglycerides in obese Zucker rats at pre-treatment at a dose of 30 mg/kg/day; assay type: functional; conditions: not given; procedure, shortened: as §4

Row | SMILES | Activity [mg/dL]
27 | CC(C)(CCCCCC(=O)CCCCCC(C)(C)C(=O)O)C(=O)O | 982

tested on: Rattus norvegicus; experiment: Amount of insulin in obese Zucker rats after 1 week of treatment at a dose of 10 mg/kg/day; assay type: functional; conditions: not given; procedure, shortened: as §3

Row | SMILES | Activity [ng/mL]
28 | CC(C)(CCCCCC(=O)CCCCCC(C)(C)C(=O)O)C(=O)O | 10.5

tested on: Rattus norvegicus; experiment: Amount of glucose in obese Zucker rats at pre-treatment at a dose of 0 mg/kg/day; assay type: functional; conditions: not given; procedure, shortened: as §6

Row | SMILES | Activity [mg/dL]
29 | CC(C)(CCCCCC(=O)CCCCCC(C)(C)C(=O)O)C(=O)O | 129

tested on: Rattus norvegicus; experiment: Amount of glucose in obese Zucker rats at pre-treatment at a dose of 100 mg/kg/day; assay type: functional; conditions: not given; procedure, shortened: as §6

Row | SMILES | Activity [mg/dL]
30 | CC(C)(CCCCCC(=O)CCCCCC(C)(C)C(=O)O)C(=O)O | 117

tested on: Rattus norvegicus; experiment: Amount of insulin in obese Zucker rats after 2 weeks of treatment at a dose of 3 mg/kg/day; assay type: functional; conditions: not given; procedure, shortened: as §3

Row | SMILES | Activity [ng/mL]
31 | CC(C)(CCCCCC(=O)CCCCCC(C)(C)C(=O)O)C(=O)O | 7.3

tested on: Rattus norvegicus; experiment: Amount of non-HDL-cholesterol in obese Zucker rats after 2 weeks of treatment at a dose of 100 mg/kg/day; assay type: functional; conditions: not given; procedure, shortened: as §5

Row | SMILES | Activity [mg/dL]
32 | CC(C)(CCCCCC(=O)CCCCCC(C)(C)C(=O)O)C(=O)O | 3

Source: ChEMBL document CHEMBL1137992, “Long hydrocarbon chain keto diols and diacids that favorably alter lipid disorders in vivo” (J Med Chem, 2004)
